Screens (PubChem BioAssay)
Compounds with a hit are over-represented: about 3.5% of the library has one in this group of screens.
RGS4 act = RGS4 potentiators or activators, primary screen, cell-based, HEK293 M3R inducible RGS4, calcium flux; carbachol calcium flux Fluo4; active compounds read low; B-score at 10 µM; actives 0.92% (n = 310,000);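 active = B-score of the integrated calcium signal more than 4 SD below the library mean, with starting fluorescence not abnormally high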;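 note: negative B-score means reduced calcium response which marks RGS4 activation or potentiation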
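System – HEK293 FlpIn-TREx cells, stable M3R, doxycycline-inducible RGS4 · Reagent – ECmax carbachol challenge · Times – compound preincubation 20 min at room temperature before agonist · Technique – Fluo4 fluorescence kinetic imaging of calcium · Measure – B score of integrated Fluo4 ratio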
MrgX1 ag = agonists of human MrgX1 receptor, primary screen, HEK293 cells, Fluo-4 calcium flux | Mas-related G-protein coupled receptor member X1 (Homo sapiens), Q96LB2 | B-score at 10 µM | Fluo-4 calcium fluorescence, agonist mode; active compounds read high | actives 0.44% (n = 310,000);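 active = calcium response B-score plate-corrected fluorescence ratio at least 3 library SD, with starting fluorescence B-score inside 5 SD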
Target sequence (Q96LB2 whole entry, looked up): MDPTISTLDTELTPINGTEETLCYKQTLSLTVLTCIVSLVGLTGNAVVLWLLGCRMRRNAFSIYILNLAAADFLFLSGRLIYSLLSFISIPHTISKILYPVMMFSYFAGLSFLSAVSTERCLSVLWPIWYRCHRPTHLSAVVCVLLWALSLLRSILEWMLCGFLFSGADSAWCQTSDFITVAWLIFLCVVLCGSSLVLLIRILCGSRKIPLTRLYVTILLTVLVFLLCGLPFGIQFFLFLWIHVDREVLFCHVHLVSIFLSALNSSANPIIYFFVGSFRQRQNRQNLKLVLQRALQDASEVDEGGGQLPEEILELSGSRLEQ
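Test system: HEK293 cells stably expressing human MrgX1 receptor; Input: fifteen thousand cells per well; Dosing: compound delivered in addition one of three; Schedule: overnight seeding, then 1 h dark dye loading; Technique: Fluo-4 NW calcium fluorescence; Measure: B-scored fluorescence response ratio; Controls: positive and negative controls per plate.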
MrgX1 PAM = positive allosteric modulators of MrgX1, primary screen, HEK293 cells, Fluo-4 calcium flux; Mas-related G-protein coupled receptor member X1 (Homo sapiens), Q96LB2; FDSS; active compounds read high; B-score at 10 µM; actives 0.63% (n = 310,000); AID 588675, 2011;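 active = plate-corrected calcium response at least 3 library SD above typical, normal starting fluorescence, not activating the receptor alone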;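 note: compound read alongside a low EC10 to EC30 dose of BAM8-22 agonist; peak minus trough fluorescence over baseline measured at the second addition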
RGS4 inh = RGS4 inhibitors, primary screen, cell-based, HEK293 M3R inducible RGS4, calcium flux; AID 463165, 2010; Regulator of G-protein signaling 4 (Homo sapiens), P49798; actives 0.45% (n = 310,000); Fluo-4 calcium flux; active compounds read high; triggered by carbachol at its EC20; B-score at 10 µM;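 active = B-score, a plate-corrected calcium signal, over three deviations above library mean, with baseline fluorescence within five deviations of library mean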;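 note: RGS4 expression induced by doxycycline in cells with stable M3 receptor; B-score is computed from the integrated fluorescence ratio over baseline after carbachol; higher B-score means a larger calcium signal and so more RGS4 inhibition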
Target sequence (P49798 whole entry, looked up): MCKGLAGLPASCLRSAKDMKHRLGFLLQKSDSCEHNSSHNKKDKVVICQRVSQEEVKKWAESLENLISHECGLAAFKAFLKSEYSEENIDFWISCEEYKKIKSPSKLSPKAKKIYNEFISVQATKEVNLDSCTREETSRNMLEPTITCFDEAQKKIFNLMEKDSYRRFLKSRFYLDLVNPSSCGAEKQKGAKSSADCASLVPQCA
MrgX1 antag = antagonists of human MrgX1 receptor, primary screen, HEK293 cells, Fluo-4 calcium flux; Mas-related G-protein coupled receptor member X1 (Homo sapiens), Q96LB2; BAM8-22 antagonism; active compounds read low; B-score at 10 µM; actives 1.3% (n = 310,000); AID 588676, 2011;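 active = calcium-response B-score plate-corrected more than 3 library SD below zero, starting fluorescence within 5 deviations, no agonist response on first addition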;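 note: peak minus trough fluorescence over baseline after final BAM8-22 challenge near maximal dose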
RGS4 block valid = enhanced carbachol calcium response, M3R/RGS4 cells, RGS4 inhibitor project, cell-based, validation screen, HEK293 M3R/RGS4, calcium flux; shares compounds with RGS4 inh; carbachol calcium Fluo-4 fluorescence; carbachol added at its EC20; 0 = buffer wells, 100 = carbachol control; calcium response, % at 10 µM; actives 65% (n = 1,700);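 active = duplicate-averaged calcium response above the buffer-only control mean plus 5 SD of those controls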;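 note: integrated fluorescence ratio F max minus min over baseline F0; higher response in RGS4-induced cells means RGS4 inhibition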
M3R Ca ctr = carbachol calcium response in non-induced M3R cells, confirmation, counter-screen for RGS4 inhibitor project, cell-based, HEK293 M3R; shares compounds with RGS4 inh; carbachol calcium Fluo-4; submaximal (EC20) carbachol stimulus; buffer wells 0%, carbachol control wells 100%; activity (percent), % at 10 µM; actives 20% (n = 1,900); call rule not given here;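 note: RGS4 induction absent so cells express M3R without RGS4; higher means more calcium signal and flags a non-specific hit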
M3R basal Ca ctr = signal in non-induced cells without carbachol, RGS4 inhibitor counter-screen. shares compounds with RGS4 inh. HEK293 M3R/RGS4 non-induced, Fluo-4 calcium, no carbachol; normalised: buffer wells 0%, carbachol wells 100%. calcium response (agonist-mode artifact), % at 10 µM. actives 22% (n = 1,900);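 active = duplicate-averaged calcium rise in uninduced cells above buffer wells' mean plus 5 SD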
Numbers stand for hits; – = inactive; · = not tested or not shown.

SMILES	RGS4 act	MrgX1 ag	MrgX1 PAM	RGS4 inh	MrgX1 antag	RGS4 block valid	M3R Ca ctr	M3R basal Ca ctr
CCOC(=O)c1ccc(COC(=O)c2ccc3c(c2)-c2ccccc2C3=O)cc1	–	–	–	–	–	·	·	·
CC(=O)N(CC(C)(C)CC=C(C)C)c1ccccc1	–	–	–	–	–	·	·	·
O=C(O)CCc1ccc(-c2ccc(Br)cc2)o1	–	–	–	–	–	·	–	–
COCCNC(=O)c1cn(Cc2c(F)cccc2Cl)nn1	–	–	–	–	–	·	–	–
CCCCC1C2=C(CC(C)(C)CC2=O)OC2=C1C(=O)CC(C)(C)C2	–	–	–	–	–	·	·	·
Cc1ccnc(NS(=O)(=O)c2ccc(NC(=O)CC(C)c3ccccc3)cc2)n1 (stereo unspecified)	–	–	–	6.2	–	5.0%	–	–
CCOc1ccc(NS(=O)(=O)c2ccc3c(c2)CCN3C(C)=O)cc1	–	–	–	–	–	·	·	·
O=C(Nc1nc(-c2cccs2)c(-c2ccccc2)s1)c1ccco1	–	–	–	13.9	–	43.0%	52.0%	–
Cc1ccc(NC2=NC(c3ccc(F)cc3)n3c(nc(C)cc3=O)N2)c(C)c1 (stereo unspecified)	–	–	–	–	–	·	·	·
Cc1ccc(-c2cc(-c3ccc(Cl)cc3)c(C#N)c(N)n2)o1	–	–	–	6.29	–	5.0%	–	12.5%
Clc1ccc(CCNc2ncnc3c2nnn3Cc2ccccc2)cc1	–	–	–	–	–	·	·	·
CC(C)(C)c1cc(N2CCOCC2)n2ncc(-c3ccccc3)c2n1	–	–	–	–	–	–	–	–
CCOc1ccc(N2CC(C(=O)NC3CCCC3)CC2=O)cc1 (stereo unspecified)	–	–	–	–	–	·	·	·
COc1ccc(NC2CCCN(C(=O)c3cc(CC(C)C)nc(N)n3)C2)cc1 (stereo unspecified)	–	–	–	–	–	·	·	·
O=C(CCN1CCN(c2ccccc2)CC1)c1ccc(Cl)cc1	–	–	–	24	–	–	35%	20%
Cc1ccc(Cn2nnc3c(=O)[nH]c(C4CCN(C(=O)Cc5cccs5)CC4)nc32)cc1	–	–	–	–	–	·	–	–
COc1nc(Nc2cccc(C)c2)nc(N2CCCCC2)n1	–	–	–	–	–	–	–	–
O=c1[nH]c(NNC(=S)NC2CCCCC2)nc2c1C1(CCCC1)Cc1ccccc1-2	–	–	–	12.1	–	7.5%	–	–
CC1=NN(c2ccccc2)C(=O)/C1=C/c1ccc(-c2ccc(C)c(C(=O)O)c2)o1	–	–	–	17	–	74%	–	–
CCOc1cccc(-c2c(C(=O)N/N=C/c3ccoc3)nnn2-c2nonc2N)c1	–	–	–	–	–	–	–	–
CNC(=S)N/N=C/c1c2ccccc2c(Cl)c2ccccc12	–	–	–	–	–	·	·	·
O=C(CCSc1ccccn1)c1ccccc1	–	–	–	5.73	–	5.0%	35.5%	18.5%
CC1(C)CC(=O)C(C(C2=C(O)CC(C)(C)CC2=O)c2ccco2)C(=O)C1 (stereo unspecified)	–	–	–	7	–	22%	–	–
O=C(CCN1CCc2ccccc2C1)c1ccc2c(c1)OCCO2	–	–	–	6.71	–	19.5%	–	14.0%
CC(C)NC(=S)N/N=C/c1cc(Br)ccc1O	–	–	–	5.76	–	11.5%	–	–
SMILES	RGS4 act	MrgX1 ag	MrgX1 PAM	RGS4 inh	MrgX1 antag	RGS4 block valid	M3R Ca ctr	M3R basal Ca ctr
COCCN(C(=O)c1ccco1)c1nnc(-c2ccc(OC)c(OC)c2)s1	–	–	–	–	–	·	·	·
CCOc1ccc(/C=N/NC(=O)c2nnn(-c3nonc3N)c2-c2ccc(OCC)cc2)cc1	–	–	–	–	–	–	–	–
Cc1ncc(CN2CCCC(C(=O)Nc3ccc(-c4cccc(F)c4)cc3)C2)n1C (stereo unspecified)	–	–	–	–	–	·	·	·
O=C(/C=C/c1cccc(O)c1)c1cccnc1	–	–	–	5.8	–	8.5%	–	10%
OC(CNCC(c1ccc(Cl)cc1Cl)c1c[nH]c2ccccc12)c1ccccc1 (stereo unspecified)	–	–	–	4.9	–	17%	–	14%
NC(=O)CCN(C1CCCCC1)S(=O)(=O)c1cccc2nsnc12	–	–	–	–	–	·	·	·
O=C(/C=C/c1cccnc1)c1ccc([N+](=O)[O-])cc1	–	–	–	6	–	43%	54%	–
CCn1nc(NS(=O)(=O)c2ccc([N+](=O)[O-])cc2)c2cc3cccc(C)c3nc21	–	–	–	17.1	–	22.0%	37.0%	–
COc1ccc(CNC(=O)CCNS(=O)(=O)c2ccc(C)cc2)cc1	–	–	–	–	–	–	–	–
COc1ccc(-n2c(CNc3ccc(C)cc3)nnc2SCc2ccccc2)cc1	–	–	–	–	–	·	–	–
N#Cc1ccc(/C=C/C(=O)c2cccnc2)cc1	–	–	–	19	–	46%	–	–
O=C(NCc1n[nH]c(=S)n1-c1ccc(Br)cc1)c1ccc(S(=O)(=O)N2CCOCC2)cc1	–	–	–	–	–	·	·	·
